We go through 15 compounds from ChEMBL document CHEMBL1122679, “Beta-adrenergic blocking agents: substituted phenylalkanolamines. Effect of side-chain length on beta-blocking potency in vitro” (J Med Chem, 1984).

For data set [1], the species on record is Cavia porcellus. Put plainly: Beta-adrenoceptor blocking potency in the isolated guinea pig heart, giving 50% inhibition of isoproterenol-induced tachycardia relative to oxprenolol. It counts as functional.
A short description of data set [2]: Partition coefficient (logP). Conditions: octanol/water. It is filed as physicochemical. The gist of the method:
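Octanol/buffer partitioning. Compounds at about 10^-4 M in 0.067 M pH 7.4 phosphate buffer (octanol-saturated) were shaken with buffer-saturated 1-octanol for 1 h at 25.0 °C, then centrifuged. Concentrations in each phase were measured spectrophotometrically. The coefficient was taken as the octanol/buffer concentration ratio, done in triplicate.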

Data set [3] in a line: pK value is evaluated. It is filed as ADME. The note with it: read-out: pK. The gist of the method:
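Spectrophotometric determination. Dilute solutions were circulated through a glass electrode and a 1-cm spectrophotometer cell. pKa was calculated from the pH-dependent spectra.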

For data set [4], the species on record is Cavia porcellus. The experiment in a line: Beta-adrenoceptor blocking potency in the isolated guinea pig heart, giving 50% inhibition of isoproterenol-induced tachycardia. It counts as functional. The method, boiled down: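 Langendorff-perfused isolated hearts from male Pirbright guinea pigs (330-640 g), removed under urethane anesthesia (1.5 g/kg ip). Perfusion with oxygenated Krebs-Henseleit plus ascorbic acid and NaEDTA at 36 °C. Heart rate recorded continuously. After ~30 min control, DL-isoproterenol sulfate (0.005 µg/mL) was added to the perfusate. Increasing compound concentrations were then given, 10 min each, against the isoproterenol tachycardia.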

The species named for data set [5] is Cavia porcellus. The experiment in a line: Compound was evaluated for beta-adrenoceptor blocking potency in the isolated guinea pig, giving 50% inhibition of isoproterenol-induced tachycardia relative to oxprenolol. It is filed as functional.

In turn, `COc1ccccc1CCC(O)CNC(C)(C)C` (stereo unspecified) returned a Relative activity in the data set listed under Cavia porcellus [1] of 0.012. In data set [2] (read-out: logP), the logP was -0.21. For the same compound, the pKa in data set [3] turned out to be 9.9. Moreover, in the data set filed under Cavia porcellus [4], the “-Log concentration” value stood at 5.67 log_unit.
Turning to `COc1ccccc1CC(O)CNCCOc1ccc(O)c(C(N)=O)c1` (stereo unspecified), in the data set filed under Cavia porcellus [1], the Relative activity was found to be 0.061. Further, the “-Log concentration” value in the data set filed under Cavia porcellus [4] is listed as 6.39 log_unit.
In the data set listed under Cavia porcellus [1], `COc1ccccc1OCC(O)CNC(C)(C)C` (stereo unspecified) showed a Relative activity of 0.45. In data set [2] (read-out: logP), the logP was -0.44. Also, the pKa in data set [3] is 9.8. Besides, the “-Log concentration” value in the data set listed under Cavia porcellus [4] came to 7.26 log_unit.
Compound `C=CCOc1ccccc1OCC(O)CNC(C)C` (stereo unspecified) [OXPRENOLOL] gave a Relative activity in the data set filed under Cavia porcellus [1] of 1. In addition, the logP in data set [2] is given as 0.2. Also, the pKa in data set [3] turned out to be 9.4. In the data set filed under Cavia porcellus [4], the “-Log concentration” value worked out at 7.6 M l-1.
With `NC(=O)c1cc(OCCNCC(O)CCc2ccccc2)ccc1O` (stereo unspecified), the Relative activity in the data set filed under Cavia porcellus [1] turned out to be 0.19. The “-Log concentration” value in the data set filed under Cavia porcellus [4] is listed as 6.9 log_unit.
For `NC(=O)c1cc(OCCNCC(O)CCCCc2ccccc2)ccc1O` (stereo unspecified), the Relative activity in the data set filed under Cavia porcellus [1] came out at 0.018. In addition, the “-Log concentration” value in the data set filed under Cavia porcellus [4] amounted to 5.85 log_unit.
As for `COc1ccccc1OCC(O)CNCCOc1ccc(O)c(C(N)=O)c1` (stereo unspecified), the logP in data set [2] (read-out: logP) was determined as 1.14. Also, the pKa in data set [3] turned out to be 8.8. In the data set filed under Cavia porcellus [5], the Relative activity worked out at 6.9. Also, the “-Log concentration” value in the data set listed under Cavia porcellus [4] turned out to be 8.45 log_unit.
`NC(=O)c1cc(OCCNCC(O)c2ccccc2)ccc1O` (stereo unspecified) gave a Relative activity in the data set filed under Cavia porcellus [1] of 0.011. In data set [2] (read-out: logP), the logP amounted to 1.24. Further, the “-Log concentration” value in the data set filed under Cavia porcellus [4] was found to be 5.66 log_unit.
In the data set filed under Cavia porcellus [1], `COc1ccccc1CCCC(O)CNCCOc1ccc(O)c(C(N)=O)c1` (stereo unspecified) registered a Relative activity of 0.1. The “-Log concentration” value in the data set listed under Cavia porcellus [4] is 6.6 log_unit.
On to `COc1ccccc1CCC(O)CNCCOc1ccc(O)c(C(N)=O)c1` (stereo unspecified), for which, in the data set filed under Cavia porcellus [1], the Relative activity amounted to 1.8. Further, in data set [2] (read-out: logP), the lipophilicity (logP) was 1.56. Moreover, in data set [3], the pKa was 8.9. In addition, in the data set filed under Cavia porcellus [4], the “-Log concentration” value was 7.85 log_unit.
For the compound `COc1ccccc1CCCCC(O)CNCCOc1ccc(O)c(C(N)=O)c1` (stereo unspecified), the Relative activity in the data set listed under Cavia porcellus [1] was 0.068. Besides, the “-Log concentration” value in the data set listed under Cavia porcellus [4] amounted to 6.43 log_unit.
Take `NC(=O)c1cc(OCCNCC(O)Cc2ccccc2)ccc1O` (stereo unspecified): the Relative activity in the data set listed under Cavia porcellus [1] is reported as 0.018. In addition, the “-Log concentration” value in the data set listed under Cavia porcellus [4] was determined as 5.84 log_unit.
In the case of `COc1ccc(CCC(O)CNCCOc2ccc(O)c(C(N)=O)c2)cc1` (stereo unspecified), the Relative activity in the data set filed under Cavia porcellus [5] worked out at 0.029. Besides, the “-Log concentration” value in the data set listed under Cavia porcellus [4] worked out at 6.07 log_unit.
Compound `Cc1ccccc1CCC(O)CNCCOc1ccc(O)c(C(N)=O)c1` (stereo unspecified) returned a Relative activity in the data set listed under Cavia porcellus [1] of 0.3. The “-Log concentration” value in the data set filed under Cavia porcellus [4] came to 7.08 log_unit.
On to `COc1ccccc1C(O)CNCCOc1ccc(O)c(C(N)=O)c1` (stereo unspecified), for which the Relative activity in the data set listed under Cavia porcellus [1] is 0.33. For the same compound, in the data set listed under Cavia porcellus [4], the “-Log concentration” value is on record as 7.12 log_unit.

A word on the logP: it is a log measure of how a compound divides between an organic and an aqueous phase.
